In the library only some 1% were active in any assay of this set; here they are far more common.
Hep lipid drop = inhibitors of hepatocyte lipid droplet formation, primary screen, imaging, high-throughput imaging, BODIPY stain. actives 0.4% (n = 240,000). inhibition, % at 6.5 µM. AML12 mouse hepatocytes, oleate lipid droplets. AID 1656, 2009;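 active means lipid droplet intensity inhibited by at least 50%, with more than 500 cells counted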
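Technique: fluorescence imaging, 20x objective, two fields per well / Assay system: AML12 hepatocytes (mouse) / Measure: % inhibition of lipid droplet signal / Doses: 6.5 µM single-point dosing / Incubation: overnight exposure / Reagent: 100 µM oleic acid challenge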
pCIP destab = p/CIP-EGFP fusion destabilizers, primary screen, fluorescence, F442A cells; 16 h; decrease of EGFP signal, % at 10 µM; actives 0.01% (n = 290,000); Q05BA5;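 active means EGFP signal decrease of at least 30% at 10 µM or well 3 SD below plate mean, unless failing retest; inactive means the rest, including hits failing retest or dose response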
Target sequence (Q05BA5 1-1403): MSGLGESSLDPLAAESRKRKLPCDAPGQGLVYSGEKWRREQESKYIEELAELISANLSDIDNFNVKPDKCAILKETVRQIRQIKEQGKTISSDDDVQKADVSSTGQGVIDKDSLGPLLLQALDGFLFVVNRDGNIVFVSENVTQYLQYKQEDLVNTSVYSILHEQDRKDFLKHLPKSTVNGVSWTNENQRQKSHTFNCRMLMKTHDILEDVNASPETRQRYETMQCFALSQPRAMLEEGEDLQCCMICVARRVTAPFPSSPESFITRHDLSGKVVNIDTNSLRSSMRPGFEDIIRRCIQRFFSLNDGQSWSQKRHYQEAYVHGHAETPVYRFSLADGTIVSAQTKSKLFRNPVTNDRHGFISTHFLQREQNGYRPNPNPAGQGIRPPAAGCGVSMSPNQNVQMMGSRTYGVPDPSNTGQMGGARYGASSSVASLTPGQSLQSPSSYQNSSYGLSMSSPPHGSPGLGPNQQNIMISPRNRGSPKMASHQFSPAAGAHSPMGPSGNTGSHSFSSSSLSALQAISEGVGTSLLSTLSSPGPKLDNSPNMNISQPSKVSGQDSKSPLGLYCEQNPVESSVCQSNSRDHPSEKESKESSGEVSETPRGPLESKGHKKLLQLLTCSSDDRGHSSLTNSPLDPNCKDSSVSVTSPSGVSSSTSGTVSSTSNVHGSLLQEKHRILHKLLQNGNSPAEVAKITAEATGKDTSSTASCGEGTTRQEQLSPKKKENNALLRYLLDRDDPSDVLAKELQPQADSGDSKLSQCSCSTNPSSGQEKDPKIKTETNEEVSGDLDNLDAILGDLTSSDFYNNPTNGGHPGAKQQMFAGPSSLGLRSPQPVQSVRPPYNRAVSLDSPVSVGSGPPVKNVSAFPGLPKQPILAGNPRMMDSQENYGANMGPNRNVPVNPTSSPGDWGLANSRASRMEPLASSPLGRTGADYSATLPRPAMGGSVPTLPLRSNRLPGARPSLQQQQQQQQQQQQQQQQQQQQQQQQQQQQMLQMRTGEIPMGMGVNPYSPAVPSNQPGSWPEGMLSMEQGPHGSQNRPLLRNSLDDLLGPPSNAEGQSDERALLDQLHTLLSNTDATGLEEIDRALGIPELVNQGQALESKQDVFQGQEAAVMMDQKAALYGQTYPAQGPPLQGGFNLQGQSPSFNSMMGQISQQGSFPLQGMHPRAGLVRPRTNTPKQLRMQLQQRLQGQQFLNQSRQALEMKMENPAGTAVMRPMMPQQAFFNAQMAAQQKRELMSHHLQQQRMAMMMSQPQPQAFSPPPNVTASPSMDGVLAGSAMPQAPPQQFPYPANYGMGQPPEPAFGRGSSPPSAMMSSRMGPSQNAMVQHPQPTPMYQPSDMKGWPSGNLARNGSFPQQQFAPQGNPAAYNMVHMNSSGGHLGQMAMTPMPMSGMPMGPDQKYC
Fh CTSL1 inh = Fasciola hepatica cathepsin L1 inhibitors, primary screen, counter-screen for PFM18AAP inhibitor project, biochemical, QFRET, fluorogenic peptide substrate. AID 1906, 2009. inhibition, % at 5.96 µM. actives 0.49% (n = 300,000). recombinant F. hepatica cathepsin L1, Z-Leu-Arg-MCA fluorescence;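 active means inhibition above the mean of all tested compounds plus 3 SD, set per screening campaign, cut at about 17% in these data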;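 further: 0% = plate median of test compound wells and 100% = 1 µM Z-Phe-Ala-diazomethylketone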
Arr AP2 block = inhibitors of beta-arrestin/AP2 binding, primary screen, biochemical, GPCR trafficking, flow cytometry; beta-arrestin 1 C-terminal peptide binding to AP2 beta2-adaptin appendage (human); FITC-arrestin peptide / GST-AP2 beads; AP2 beta2 appendage carries R879A mutation; inhibition, % at 10 µM; actives 0.31% (n = 340,000);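 active means inhibition above a set limit, near 3 SD of compounds lacking own fluorescence, cut at about 54% in these data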;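 further: plate controls were DMSO wells for no effect and 5 µM unlabelled arrestin peptide for full effect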
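Measured by: flow cytometry, FL1 (488/535 nm); Material: AP2 appendage R879A on GSH beads; Evaluation: percent response; Timing: pre-incubation 12 min, peptide binding 1 h, room temperature; Also added: 50 nM FITC-arrestin peptide; Medium: PBS with 0.05% Tween 20 and 0.1% BSA.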
Arr AP2 CP1 = inhibitors of arrestin peptide binding to AP2, confirmation, biochemical, cherry pick 1, flow cytometry beads; shares compounds with Arr AP2 block; GST-AP2 beads, FITC arrestin peptide binding; GST-fused beta2-adaptin appendage, R879A mutant; inhibition, % at 10 µM; actives 2% (n = 1,300); AID 504908, 2011;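 active means inhibition above a set limit, roughly 3 SD of non-fluorescent compound noise, cut at about 38% in these data; inactive means inhibition at or below that limit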;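 further: loss of bead fluorescence from 50 nM FITC arrestin peptide bound to appendage; 0% = negative control wells and 100% = excess unlabelled arrestin peptide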
GST-FITC bead = GST-fluorescein capture on glutathione beads, confirmation, artefact control for arrestin-AP2 inhibitor project, biochemical, cherry pick 1, flow cytometry | inhibition, % at 10 µM | actives 2% (n = 1,300) | GST-fluorescein binding to GSH beads, fluorescence, counter-screen | shares compounds with Arr AP2 block;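 active means inhibition above 50%, about 3 SD of the inhibition seen with non-fluorescent compounds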;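 further: fluorescein maleimide labelled GST captured on 4 micron glutathione beads; higher means more loss of bead fluorescence from quenching or blocked binding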
An asterisk follows results filed as active; · = no result given.

SMILES | Hep lipid drop | pCIP destab | Fh CTSL1 inh | Arr AP2 block | Arr AP2 CP1 | GST-FITC bead
CCOc1ccccc1N1CCN(C(=O)CC(C)(C)C)CC1 | 5.4 | -1.9 | -2.8 | 54.9* | 5.2 | -5.8
CCOc1cc(/C=C2\SC(N)=NC2=O)ccc1O | 8.6 | -23.2 | 9.3 | 61.1* | -6.3 | -0.5
COc1ccc(CC(=O)OCc2cc3cccc(C)c3[nH]c2=O)cc1 | · | -3.8 | 4.5 | -7.2 | · | ·
Cc1cc2cc(CN(CCCN3CCOCC3)C(=O)NC3CCCCC3)c(=O)[nH]c2cc1C | -2.3 | 2.2 | 1.1 | -0.7 | -4.5 | -2.4
COC(=O)[C@@]1(Cc2ccc(OC)cc2)[C@H]2c3cc(C(=O)N(C)C)[nH]c3C[C@H]2CN1C(=O)c1ccccc1 | -1.7 | -7.2 | -3.0 | -0.3 | · | ·
CCCCn1c(N)c(N(CC(C)C)C(=O)CC2CCCC2)c(=O)[nH]c1=O | · | · | -4.6 | -2.2 | · | ·
O=C1NC(=O)C(Cc2ccccc2)(c2ccccc2)N1 (stereo not drawn) | · | · | · | 8.2 | · | ·
CN(CC(=O)NCCc1ccc(S(N)(=O)=O)cc1)S(=O)(=O)c1cccc2nsnc12 | -13.9 | 16.3 | -8.0 | 80.5* | -1.4 | -9.8
O=C(Cc1ccc(F)cc1)N1CCC2(CC1)NCCc1[nH]cnc12 | -2.9 | -4.7 | -2.1 | 55.7* | 3.1 | -3.9
Cc1cc(C)c2cc(CN(CCO)C(=O)NC3CCCCC3)c(=O)[nH]c2c1 | 10.2 | -3.1 | 4.7 | 20.5 | · | ·
CN(C)C(CNC(=O)CCNS(=O)(=O)c1ccccc1C(F)(F)F)c1ccccc1 (stereo not drawn) | · | · | · | 58.1* | 10.2 | -4.1
CCOc1ccccc1CN1CCCC(C(=O)c2ccc(OC)c(OC)c2)C1 (stereo not drawn) | · | -2.4 | 2.6 | 54.3* | -7.3 | 4.5
COc1ccc(NC(=O)c2ccc(S(=O)(=O)C(F)F)cc2)c(OC)c1 | -10.0 | 7.3 | 3.0 | 60.4* | 0.0 | -7.1
O=C1NC(=S)N/C1=C/c1cccnc1 | 13.1 | -8.1 | -0.1 | -9.3 | · | ·
CCN1CNC(=S)N(c2cccc(C)c2)C1 | -3.8 | 4.0 | -0.8 | 11.9 | · | ·
CCN(CC)S(=O)(=O)c1ccc(C(=O)Nc2ccc(Cc3ccncc3)cc2)cc1 | 4.2 | -17.6 | 10.6 | 56.1* | 7.5 | -5.7
O=C(CNC(=O)c1ccc(Br)cc1)Nc1ccc2c(c1)CCC2 | · | · | · | 54.5* | 12.3 | 2.7
COc1ccccc1C(=O)NCCC(=O)N1CCN(C(C)=O)CC1 | · | · | -1.3 | 61.0* | 8.9 | -2.4
COc1ccc(CC(=O)Nc2ccc(-c3cn4cccc(C)c4n3)cc2)cc1OC | 35.9 | -13.0 | -1.6 | -0.2 | · | ·
O=S(=O)(/N=C(/Nc1cccc2ccccc12)c1ccccc1)c1ccccc1 | -19.2 | 8.3 | 5.2 | 6.8 | · | ·
CN(NC(=O)c1ccccc1)C1=NS(=O)(=O)c2ccccc21 | 3.4 | -14.0 | -1.6 | 33.8 | · | ·
Cc1ccc(CN2C(=O)CCC2C(=O)NCCN2CCN(c3cccc(Cl)c3)CC2)cc1 (stereo not drawn) | -11.2 | 6.9 | 3.7 | 5.8 | 6.6 | 1.7
CN(c1ccc(Cl)cc1)c1cc(=O)n(C)c2ccccc12 | · | -9.2 | 3.4 | -0.3 | · | ·
O=C(N/N=C/c1cc([N+](=O)[O-])cc([N+](=O)[O-])c1O)/C(=C\c1cccs1)NC(=O)c1ccccc1 | 1.6 | 0.9 | 4.2 | 19.2 | · | ·
CCOc1cc(NC(=S)NCCCN2CCOCC2)c(OCC)cc1NC(=O)c1ccc(C)cc1 | -24.0 | 7.2 | 1.6 | 57.7* | -1.7 | -7.3
SMILES | Hep lipid drop | pCIP destab | Fh CTSL1 inh | Arr AP2 block | Arr AP2 CP1 | GST-FITC bead
CCCCN(CCCNC(=O)c1ccc2nc(N3CCOCC3)sc2c1)Cc1ccccc1 | · | -14.0 | 4.5 | -9.6 | · | ·
O=C1CCCC(O)=C1Sc1ccccc1C(=O)O | 0.8 | -7.2 | -2.0 | 74.1* | 11.4 | 7.0
Cc1sc2nc(CN3CCOCC3)nc(N3CCC(C(N)=O)CC3)c2c1C | · | · | 1.6 | 14.7 | · | ·
Cc1cccn2c(=O)c(/C=C(\C#N)C(=O)NC3CCS(=O)(=O)C3)c(Oc3ccc(F)cc3)nc12 (stereo not drawn) | 3.5 | 0.1 | 0.3 | -7.4 | · | ·
O=C(Nc1ccc(F)cc1)C1COc2ccccc2O1 (stereo not drawn) | · | 3.9 | -1.8 | -10.2 | · | ·
CC(=O)N1CCN(c2ccc(NC(=O)c3ccc(OCc4ccccc4)cc3)cc2)CC1 | -4.8 | 3.1 | -2.4 | 99.9* | -11.9 | -8.3
COc1ccc(C(=O)C2CCCN(C(=O)CSC)C2)cc1OC (stereo not drawn) | 4.7 | -7.6 | -9.8 | 31.1 | · | ·
O=S(=O)(NCCOc1ccccc1)c1ccc2ccccc2c1 | -6.2 | 2.1 | 1.6 | -0.8 | · | ·
COc1cc(OC)cc(C(=O)Nc2ccc(S(=O)(=O)Nc3ncccn3)cc2)c1 | 23.7 | 5.6 | -0.2 | 54.7* | -3.7 | -2.7
Cc1cccn2cc(-c3ccc(NC(=O)Cc4ccccc4)cc3)nc12 | 9.2 | 1.1 | 4.3 | 95.9* | -1.3 | -1.4
COc1ccc(N2CCCC2)c(NC(=O)c2ccc(Br)o2)c1 | 13.1 | -11.4 | -0.1 | 64.5* | 19.4 | -5.6
CCOC(=O)C1=C(COC(=O)c2ccccc2OC)NC(=O)NC1C (stereo not drawn) | · | · | · | 17.1 | · | ·
COc1ccc(NC(=O)CSc2nnc3c4c(nc(-c5ccccc5)n23)CC(C)(C)OC4)cc1 | 1.9 | 1.1 | 1.2 | -2.9 | · | ·
CCN1/C(=C\C(=S)Nc2ccccc2)Sc2ccccc21 | -2.0 | -12.5 | 4.3 | 0.5 | · | ·
COc1cccc(-c2c(C(=O)N/N=C(\C)COc3ccccc3)nnn2-c2nonc2N)c1 | -2.7 | -17.9 | -3.2 | 27.9 | · | ·
CCOc1ccc(-n2cc(C(=O)N3CCC(C)CC3)c3cc(OC)c(OC)cc3c2=O)cc1 | · | -6.2 | 3.8 | 56.3* | -14.9 | -14.2
CC(C)C(=O)Nc1cccc(NC(=S)NC(=O)c2ccccc2Cl)c1 | · | -7.4 | -1.2 | 24.7 | · | ·
O=C1CCCC2=C1C(c1cccs1)Nc1ccccc1N2 (stereo not drawn) | 14.5 | -5.5 | 0.2 | 70.1* | -4.3 | -3.5
COc1ccc(-n2c(SCC3OCCO3)nc3c(sc(=S)n3-c3ccccc3)c2=O)cc1OC | -23.4 | 7.5 | 6.1 | -25.2 | · | ·
CCN(c1ccccc1)S(=O)(=O)c1cccc(C(=O)NCC2(N(C)C)CCCCC2)c1 | · | · | · | 14.5 | 16.7 | -2.2
Cc1ccc(CN2C(=O)CCC2C(=O)NC2CC2)cc1 (stereo not drawn) | · | -17.5 | -2.5 | -5.0 | · | ·
COc1ccc(-n2nc(N)c(C(N)=O)n2)cc1 | 1.9 | -4.3 | -0.9 | 54.6* | 7.7 | 3.5
CCC1CCCCN1CCCNC(=O)C1CCC(=O)N1Cc1ccc(C)cc1 (stereo not drawn) | · | 8.6 | 0.8 | -3.8 | -4.9 | 0.5
CCOc1ccc(-c2csc(NC(=O)CSCC(=O)O)n2)c2ccccc12 | -5.2 | 12.8 | 1.8 | 62.4* | 7.0 | 0.1
O=C(NCCc1ccc(C(F)(F)F)cc1)C1CCC(=O)N(CCCc2ccccc2)C1 (stereo not drawn) | -7.3 | -0.7 | 1.1 | -2.1 | 6.0 | 3.9
Cc1ccc(CN2C(=O)CCC2C(=O)NCc2ccco2)cc1 (stereo not drawn) | · | -13.1 | -3.9 | 92.3* | 13.2 | 1.0
